This is an account of results in ChEMBL document CHEMBL1128243, “Three-dimensional quantitative structure-activity relationships of sulfonamide endothelin inhibitors” (J Med Chem, 1995).

Broadly, the IC50 is the concentration at which inhibition is half-maximal. A low value points to inhibition by little substance.

The structures appear in SMILES notation.

In the assay the target is T1, Endothelin-1 receptor (Rattus norvegicus, UniProt P26684).
T1 sequence (P26684 whole entry): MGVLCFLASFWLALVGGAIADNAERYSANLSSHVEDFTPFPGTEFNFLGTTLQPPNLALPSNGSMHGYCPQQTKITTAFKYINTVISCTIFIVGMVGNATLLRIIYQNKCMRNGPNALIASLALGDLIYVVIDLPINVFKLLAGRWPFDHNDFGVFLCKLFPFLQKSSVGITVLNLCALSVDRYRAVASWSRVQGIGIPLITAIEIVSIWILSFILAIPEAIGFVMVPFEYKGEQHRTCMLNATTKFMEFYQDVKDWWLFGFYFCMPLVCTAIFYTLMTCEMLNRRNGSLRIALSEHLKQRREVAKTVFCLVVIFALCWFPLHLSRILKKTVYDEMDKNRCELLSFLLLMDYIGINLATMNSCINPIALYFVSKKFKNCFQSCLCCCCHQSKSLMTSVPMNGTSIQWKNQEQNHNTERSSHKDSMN
Put plainly: Inhibition of [125I]endothelin-l binding to endothelin A receptor of rat thoracic aorta smooth muscle cells. Format: tissue-based. The essentials: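 Membranes from A10 rat thoracic aorta smooth muscle cells (cultured, trypsin-detached, stored at -70 °C, then thawed, homogenized and centrifuged to a membrane pellet). Samples filtered through glass fiber filters and washed, then filter-retained radioactivity counted.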
As to `Cc1noc(NS(=O)(=O)c2ccc3c(N)cccc3c2)c1C`, the half-inhibitory concentration (IC50) is 24000 nM. The result for `Cc1onc(NS(=O)(=O)c2cccc3c(N(C)C)cccc23)c1C` reads 15 nM. The result for `CC(=O)Nc1cccc2ccc(S(=O)(=O)Nc3onc(C)c3C)cc12` reads 27500 nM; that for `Cc1noc(NS(=O)(=O)c2cccc3ccc(N)cc23)c1C`, 1450 nM.

On to `CC(=O)Nc1ccc(S(=O)(=O)Nc2onc(C)c2C)c2ccccc12`, for which the IC50 amounted to 3400 nM. The result for `Cc1noc(NS(=O)(=O)c2cccc3ccccc23)c1C` reads 3100 nM; that for `Cc1noc(NS(=O)(=O)c2cccc3cc(N(C)C)ccc23)c1C`, 840 nM; that for `CC(=O)Nc1ccc2c(S(=O)(=O)Nc3onc(C)c3C)cccc2c1`, 1300 nM. Molecule `Cc1cc(NS(=O)(=O)c2ccc(O)cc2)no1` yielded an IC50 of 53000 nM. The result for `Cc1noc(NS(=O)(=O)c2ccc3ccc(N)cc3c2)c1C` reads 10000 nM.

With `Cc1noc(NS(=O)(=O)c2cccc3cc(N)ccc23)c1C`, the IC50 was found to be 2400 nM.

As to `Cc1noc(NS(=O)(=O)c2ccc3ccc(N(C)C)cc3c2)c1C`, the IC50 is 1400 nM. On to `Cc1noc(NS(=O)(=O)c2cccc3c(N(C)C(C)C)cccc23)c1C`, for which the IC50 is 4 nM. The result for `Cc1noc(NS(=O)(=O)c2ccc3cccc(N)c3c2)c1C` reads 9800 nM. As to `Cc1noc(NS(=O)(=O)c2ccc(N)c3ccccc23)c1C`, the IC50 turned out to be 3500 nM. Consider `Cc1noc(NS(=O)(=O)c2cccc(N)c2)c1C`, for which the IC50 was 1300 nM. For `Cc1noc(NS(=O)(=O)c2cccc3ccc(N(C)C)cc23)c1C`, the IC50 stood at 5600 nM. With `CC(=O)Nc1ccc2ccc(S(=O)(=O)Nc3onc(C)c3C)cc2c1`, the IC50 amounted to 42000 nM. The result for `Cc1noc(NS(=O)(=O)c2ccc3cccc(N(C)C)c3c2)c1C` reads 31500 nM; that for `Cc1noc(NS(=O)(=O)c2ccc3cc(N)ccc3c2)c1C`, 600 nM. The result for `CCNc1ccc(S(=O)(=O)Nc2onc(C)c2C)cc1` reads 5000 nM; that for `Cc1noc(NS(=O)(=O)c2ccc(N(C)C)cc2)c1C`, 84000 nM; that for `CC(=O)Nc1cccc2c(S(=O)(=O)Nc3noc(C)c3C)cccc12`, 16 nM.

`Cc1onc(NS(=O)(=O)c2ccc(N)cc2)c1Br` showed an IC50 of 510 nM.

Regarding `Cc1noc(NS(=O)(=O)c2cccc3c(NC(C)C)cccc23)c1C`, the IC50 is 5 nM.

`CC(=O)Nc1ccc2cc(S(=O)(=O)Nc3onc(C)c3C)ccc2c1` came in with an IC50 of 3800 nM. Consider `Cc1noc(NS(=O)(=O)c2cccc3c(N(C)C)cccc23)c1C` [BMS-182874], for which the IC50 was determined as 15 nM. `Cc1onc(NS(=O)(=O)c2ccc(N)cc2)c1C` [SULFATROXAZOLE]: the IC50 was 260 nM.
